Measured values of several laboratories.
Protocols differ between the studies behind these lines.
Target: Adenosine receptor A1 (ADORA1, Homo sapiens, UniProt P30542)
Sequence (P30542 1-326, as in one of the studies): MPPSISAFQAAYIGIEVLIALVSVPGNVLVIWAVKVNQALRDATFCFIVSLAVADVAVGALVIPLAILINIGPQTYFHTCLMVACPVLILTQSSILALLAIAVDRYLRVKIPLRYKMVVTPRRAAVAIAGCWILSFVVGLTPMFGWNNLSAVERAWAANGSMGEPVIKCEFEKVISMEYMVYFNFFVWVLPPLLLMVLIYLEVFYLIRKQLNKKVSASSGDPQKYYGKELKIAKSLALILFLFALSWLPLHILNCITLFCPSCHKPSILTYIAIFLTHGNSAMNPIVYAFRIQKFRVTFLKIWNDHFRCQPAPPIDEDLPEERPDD

SMILES | effect on | method | notes | measurement | result
CNC(=O)[C@@]12C[C@@H]1[C@@H](n1cnc3c(NCc4cn(-c5ccc(C(=O)NCCCF)cc5)nn4)nc(Cl)nc31)[C@H](O)[C@@H]2O | ligand displacement | radioligand | cell membranes | Ki | 1380 nM
CNC(=O)[C@@]12C[C@@H]1[C@@H](n1cnc3c(NCCc4ccc(O)c(OC)c4)nc(C#Cc4ccc(Cl)s4)nc31)[C@H](O)[C@@H]2O | cell-free assay | radioligand | – | Ki | 43 nM
COc1cccc(Cn2c(=O)n(CC3CC3)c(=O)c3c2nc2cc(OC)ccn23)c1 | ligand displacement | radioligand | cell membranes | Ki | 209 nM
O[C@@H]1[C@H](O)CO[C@H]1n1cnc2c(NCc3cccc(I)c3)ncnc21 | ligand displacement | radioligand | cell membranes | Ki | 2080 nM
OC[C@@]12C[C@@H]1[C@@H](n1cnc3c(NC(C4CCCC4)C4CCCC4)nc(Cl)nc31)[C@H](O)[C@@H]2O | ligand displacement | radioligand | – | Ki | 436 nM
CNC(=O)[C@@]12C[C@@H]1[C@@H](n1cnc3c(NCc4cccc(C#CCCCc5cn(-c6ccc(F)c(N)c6)nn5)c4)nc(Cl)nc31)[C@H](O)[C@@H]2O | ligand displacement | radioligand | cell membranes | Ki | 640 nM
CCCCCCN1CCCn2c1nc1c2c(=O)n(C)c(=O)n1C | ligand displacement | radioligand | cell membranes | Ki | 3800 nM
C#CCCCCC(=O)NCCNC(=O)COc1ccc(-c2nc3c([nH]2)c(=O)n(CCC)c(=O)n3CCC)cc1 | ligand displacement | radioligand | cell membranes | Ki | 107 nM
CCCC[C@H](NC(=O)[C@H](C)c1c(C)[nH]c2ccc(O)cc12)c1ncc(-c2cc3ccccc3nc2OC)[nH]1 | cell-free assay | – | – | IC50 | 2730 nM
C#CCNc1nc(Cl)nc2c1ncn2[C@H]1[C@H](O)[C@H](O)[C@]2(C(=O)NC)C[C@H]12 | ligand displacement | radioligand | cell membranes | Ki | 400 nM
C=CN1CCCn2c1nc1c2c(=O)n(C)c(=O)n1C | ligand displacement | radioligand | cell membranes | Ki | > 10000 nM
CCNC(=O)C1OC(n2cnc3c(N)nc(NN=CC4CCC=CO4)nc32)C(O)C1O (centres unmarked) | ligand displacement | radioligand | cell membranes | Ki | 76.4 nM
COCCN(CCOC)C(=O)[C@@]12C[C@@H]1[C@@H](n1cnc3c(N)nc(Cl)nc31)[C@H](O)[C@@H]2O | ligand displacement | radioligand | – | Ki | 998 nM
O[C@@H]1[C@H](O)CO[C@H]1n1cnc2c(NCc3cccc(Br)c3)ncnc21 | ligand displacement | radioligand | cell membranes | Ki | 3300 nM
